Experimental data pooled from the literature.
Lines come from different studies, so protocols differ.
Target: Receptor tyrosine-protein kinase erbB-2 (ERBB2, Homo sapiens, UniProt P04626)

COc1ncccc1-c1cnn2ccc(N3CCN(C(=O)OC(C)C)CC3)nc12  remaining binding (binding; competition with immobilised ligand; 1 µM): 92%
O=c1[nH]c2ccccc2n1C1CCN(Cc2ccc(-c3[nH]c4cc5ncnc5cc4nc3-c3ccccc3)cc2)CC1  remaining signal (cell-free assay; 0.5 µM): 88.9%
Cn1cc(-c2cccc(N3CCc4c(sc5c4CC(C)(C)C5)C3=O)c2CO)cc(Nc2ccncn2)c1=O  inhibition (enzyme activity; inhibitor; 1 µM): 54%
CC(C)(C)c1cc(C=C(C#N)C#N)cc(Br)c1O  remaining activity (enzyme activity; inhibitor; 0.5 µM): 95.7%
c1ccc(C(NCCNC(c2ccccc2)c2ccccc2)c2ccccc2)cc1  inhibition (enzyme activity; inhibitor; 10 µM): -7%
Cn1cncc1[C@@](O)(COc1ccc(C#N)cc1-c1ccc(OC(F)(F)F)cc1)c1ccc(C#N)cc1  remaining binding (cell-free assay; competition with immobilised ligand; 1 µM): 94%
C#Cc1n[nH]c2c(-c3cn([C@@H](C)c4ccccc4)c(=O)[nH]c3=O)cc(F)cc12  inhibition (enzyme activity; inhibitor; 0.1 µM): -8.5%
COc1cc(Nc2ncc(F)c(Nc3ccc4c(n3)NC(=O)C(C)(C)O4)n2)cc(OC)c1OC  inhibition (binding; competition with immobilised ligand; 10 µM): 70%
Nc1ncc(-c2nc(N3CCOCC3)nc(N3CCOCC3)n2)c(C(F)F)n1  remaining binding (binding; competition with immobilised ligand; 10 µM): 65%
Cc1nn(C)cc1-c1nc2c(N3CCN(Cc4ccc(Cl)cc4)CC3)c(Cl)cnc2[nH]1  remaining binding (binding; competition with immobilised ligand; 1 µM): 70%
C#Cc1n[nH]c2c(-c3cn([C@@H](C)c4ccccn4)c(=O)[nH]c3=O)cc(F)cc12  inhibition (enzyme activity; inhibitor; 0.1 µM): -0.7%
Cn1cc(-c2cc(F)cc(N3CCn4c(cc5c4CCCC5)C3=O)c2CO)cc(Nc2ccc(N3CCN(C4COC4)CC3)cn2)c1=O  inhibition (enzyme activity; inhibitor; 0.1 µM): 7%
C[C@H](C(=O)N[C@H]1COc2ccccc2[C@@H]1S(C)(=O)=O)c1ccc(F)cc1  inhibition (enzyme activity; inhibitor; 10 µM): 0%
N#CC1(c2ccccn2)CCN(Cc2cc(C(=O)O)c(=O)n3ccccc23)CC1  remaining binding (cell-free assay; competition with immobilised ligand; 1 µM): 96%
